According to ChEMBL document CHEMBL4382285, “Discovery of Novel Retigabine Derivatives as Potent KCNQ4 and KCNQ5 Channel Agonists with Improved Specificity” (ACS Med Chem Lett, 2019):
Activity calls are given as the source filed them. No cut-off for these calls is given here.

What was measured:
Assay type in all cases: cell-based
[1] = target: T1, Potassium voltage-gated channel subfamily KQT member 4 (Homo sapiens) (UniProt P56696); experiment: Activity at human KCNQ4 expressed in CHOK1 cells assessed as ratio of amplitude of outward current in presence of test compound to amplitude of outward current in absence of test compound at 10 uM at -10 mV by whole cell patch clamp assay
T1 sequence (whole entry): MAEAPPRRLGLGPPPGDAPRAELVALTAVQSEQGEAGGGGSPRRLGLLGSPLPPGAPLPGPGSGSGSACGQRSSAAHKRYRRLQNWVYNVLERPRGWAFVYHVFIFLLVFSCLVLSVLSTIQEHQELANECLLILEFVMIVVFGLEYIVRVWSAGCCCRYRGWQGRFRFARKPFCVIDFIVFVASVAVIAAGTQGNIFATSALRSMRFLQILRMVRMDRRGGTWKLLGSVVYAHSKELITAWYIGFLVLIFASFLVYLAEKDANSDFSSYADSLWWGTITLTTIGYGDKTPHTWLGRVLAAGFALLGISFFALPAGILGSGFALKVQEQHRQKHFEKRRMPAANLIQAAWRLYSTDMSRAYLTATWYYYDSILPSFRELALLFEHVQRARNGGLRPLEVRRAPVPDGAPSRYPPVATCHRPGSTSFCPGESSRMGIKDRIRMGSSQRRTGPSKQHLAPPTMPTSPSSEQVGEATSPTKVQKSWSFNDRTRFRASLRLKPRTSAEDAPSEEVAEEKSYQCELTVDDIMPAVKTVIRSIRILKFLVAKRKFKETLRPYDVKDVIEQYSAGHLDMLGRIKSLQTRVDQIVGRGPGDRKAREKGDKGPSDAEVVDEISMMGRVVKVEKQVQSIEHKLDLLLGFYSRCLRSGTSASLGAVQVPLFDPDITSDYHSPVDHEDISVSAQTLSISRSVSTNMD
Outline: (§1)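 CHO-K1 cells expressing the channel, whole-cell voltage clamp, compound at 10 μM. Read-out is the outward current ratio I/I0 with and without compound, taken at −10 mV. I/I0 > 1 counts as activation and < 1 as inhibition. More than four cells per compound.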

[2] = target: Potassium voltage-gated channel subfamily KQT member 2 (Rattus norvegicus) (UniProt O88943); experiment: Activity at rat KCNQ2 expressed in CHOK1 cells assessed as ratio of amplitude of outward current in presence of test compound to amplitude of outward current in absence of test compound at 10 uM at -10 mV by whole cell patch clamp assay; outline: as §1
[3] = target: T2, Potassium voltage-gated channel subfamily KQT member 5 (Homo sapiens, UniProt Q9NR82); experiment: Activity at human KCNQ5 expressed in CHOK1 cells assessed as ratio of amplitude of outward current in presence of test compound to amplitude of outward current in absence of test compound at 10 uM at -10 mV by whole cell patch clamp assay; outline: as §1
[4] = target: T3, Potassium voltage-gated channel subfamily KQT member 2 (Rattus norvegicus, UniProt O88943); experiment: Agonist activity at rat KCNQ2 expressed in CHOK1 cells by whole cell patch clamp assay
Outline: (§2)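 Concentration–response by whole-cell voltage clamp in CHO-K1 cells transiently expressing the homomeric channel. EC50 and Hill coefficient come from fitting outward currents recorded across the tested concentrations.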

[5] = target: T2, Potassium voltage-gated channel subfamily KQT member 5; experiment: Agonist activity at human KCNQ5 expressed in CHOK1 cells by whole cell patch clamp assay; outline: as §2
[6] = target: T1, Potassium voltage-gated channel subfamily KQT member 4 (Homo sapiens); experiment: Effect on voltage-dependent activation of human KCNQ4 expressed in CHOK1 cells assessed as negative shift in current activation curve at 10 uM by whole cell patch clamp assay
[7] = target: T4, Potassium voltage-gated channel subfamily KQT member 4 (Homo sapiens, UniProt P56696); experiment: Agonist activity at human KCNQ4 expressed in CHOK1 cells by whole cell patch clamp assay; outline: as §2
T4 sequence (P56696 whole entry): T1 sequence (whole entry)

[8] = target: Potassium voltage-gated channel subfamily KQT member 2 (Rattus norvegicus) (UniProt O88943); experiment: Effect on voltage-dependent activation of rat KCNQ2 expressed in CHOK1 cells assessed as negative shift in current activation curve at 10 uM by whole cell patch clamp assay
[9] = target: T5, Potassium voltage-gated channel subfamily KQT member 3 (Rattus norvegicus, UniProt O88944); experiment: Agonist activity at rat KCNQ3 expressed in CHOK1 cells assessed as increase in amplitude of outward current at 10 uM by whole cell patch clamp assay relative to control
T5 sequence (O88944 whole entry): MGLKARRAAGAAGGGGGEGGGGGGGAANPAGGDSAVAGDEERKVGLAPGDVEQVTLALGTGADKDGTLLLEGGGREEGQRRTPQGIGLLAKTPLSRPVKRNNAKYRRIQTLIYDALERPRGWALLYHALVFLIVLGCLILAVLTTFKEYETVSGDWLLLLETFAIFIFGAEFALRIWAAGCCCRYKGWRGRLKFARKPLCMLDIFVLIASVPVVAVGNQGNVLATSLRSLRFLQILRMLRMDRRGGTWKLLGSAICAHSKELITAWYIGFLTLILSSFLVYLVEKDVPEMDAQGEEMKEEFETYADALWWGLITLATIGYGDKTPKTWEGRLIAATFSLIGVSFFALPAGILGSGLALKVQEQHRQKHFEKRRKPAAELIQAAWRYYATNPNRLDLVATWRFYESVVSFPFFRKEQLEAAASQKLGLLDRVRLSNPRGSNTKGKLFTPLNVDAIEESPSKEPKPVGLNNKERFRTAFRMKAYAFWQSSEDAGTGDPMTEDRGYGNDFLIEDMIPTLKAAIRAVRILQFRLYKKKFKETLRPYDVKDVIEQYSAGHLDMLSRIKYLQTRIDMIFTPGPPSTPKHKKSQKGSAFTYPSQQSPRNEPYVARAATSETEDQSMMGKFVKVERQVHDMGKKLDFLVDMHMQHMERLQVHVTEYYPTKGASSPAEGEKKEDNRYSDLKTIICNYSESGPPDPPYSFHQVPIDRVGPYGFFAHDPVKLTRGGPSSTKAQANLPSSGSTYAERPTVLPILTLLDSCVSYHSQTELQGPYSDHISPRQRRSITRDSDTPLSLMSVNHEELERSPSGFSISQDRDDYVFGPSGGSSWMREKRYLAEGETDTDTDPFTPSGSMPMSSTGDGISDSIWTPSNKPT
Outline: (§3)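 Individual KCNQ subtypes and KCNQ2/3 heteromers transfected into CHO cells, whole-cell recording before and after 10 μM compound. Cells held at −80 mV, stepped from −90 to +60 mV in 10 mV increments for 1500 ms, then to −120 mV for 500 ms. Currents compared at −10 and +60 mV.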

[10] = target: Potassium voltage-gated channel subfamily KQT member 2 (Rattus norvegicus) (UniProt O88943); experiment: Channel opening activity at rat KCNQ2 expressed in CHOK1 cells at 10 uM at -60 mV by whole cell patch clamp assay
[11] = target: Potassium voltage-gated channel subfamily KQT member 2 (Rattus norvegicus) (UniProt O88943); experiment: Inhibition of rat homomeric KCNQ2 expressed in CHOK1 cells assessed as effect on outward current amplitude at 30 uM by whole cell patch clamp assay
Outline: (§4)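 Homomeric KCNQ2 in CHO-K1 cells, whole-cell voltage clamp, compound applied over 1–30 μM. Change in outward current amplitude was read against the pre-drug current, including at 30 μM.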

[12] = target: Voltage-gated potassium channel, KQT; KCNQ2(Kv7.2)/KCNQ3(Kv7.3) (Homo sapiens, UniProt O43526+O43525); experiment: Agonist activity at KCNQ2/KCNQ3 (unknown origin) expressed in CHOK1 cells assessed as increase in amplitude of outward current at 10 uM by whole cell patch clamp assay relative to control; outline: as §3
[13] = target: T3, Potassium voltage-gated channel subfamily KQT member 2; experiment: Activation of rat homomeric KCNQ2 expressed in CHOK1 cells assessed as outward current amplitude up to 30 uM by whole cell patch clamp assay; outline: as §4
[14] = target: T1, Potassium voltage-gated channel subfamily KQT member 4 (Homo sapiens); experiment: Channel opening activity at human KCNQ4 expressed in CHOK1 cells at 10 uM at -60 mV by whole cell patch clamp assay
[15] = target: Potassium voltage-gated channel subfamily KQT member 2 (Rattus norvegicus) (UniProt O88943); experiment: Inhibition of rat KCNQ2 expressed in CHOK1 cells at 10 uM at -10 mV by whole cell patch clamp assay relative to control; outline: as §1

T3 sequence (O88943 whole entry): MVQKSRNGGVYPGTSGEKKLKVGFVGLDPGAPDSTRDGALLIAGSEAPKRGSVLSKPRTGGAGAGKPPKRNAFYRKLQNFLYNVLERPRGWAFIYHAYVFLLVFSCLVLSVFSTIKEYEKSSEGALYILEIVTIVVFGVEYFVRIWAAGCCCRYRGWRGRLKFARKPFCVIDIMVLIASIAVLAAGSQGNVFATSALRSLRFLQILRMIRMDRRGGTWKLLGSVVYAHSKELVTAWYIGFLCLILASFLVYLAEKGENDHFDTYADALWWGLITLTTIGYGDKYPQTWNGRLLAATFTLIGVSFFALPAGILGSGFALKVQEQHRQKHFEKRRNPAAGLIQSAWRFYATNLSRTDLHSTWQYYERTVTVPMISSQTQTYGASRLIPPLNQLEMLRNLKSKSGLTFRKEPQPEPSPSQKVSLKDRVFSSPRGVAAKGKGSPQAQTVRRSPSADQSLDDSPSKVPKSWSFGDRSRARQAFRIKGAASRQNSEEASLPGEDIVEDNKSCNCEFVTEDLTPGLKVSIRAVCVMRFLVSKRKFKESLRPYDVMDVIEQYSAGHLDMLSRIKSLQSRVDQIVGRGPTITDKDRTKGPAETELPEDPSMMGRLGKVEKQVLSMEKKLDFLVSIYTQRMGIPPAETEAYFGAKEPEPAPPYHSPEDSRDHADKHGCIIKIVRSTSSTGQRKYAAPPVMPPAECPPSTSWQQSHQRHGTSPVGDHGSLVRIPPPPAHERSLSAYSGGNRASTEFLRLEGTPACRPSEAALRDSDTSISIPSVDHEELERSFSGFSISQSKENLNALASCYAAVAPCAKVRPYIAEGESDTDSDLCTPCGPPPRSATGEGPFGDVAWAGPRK
Chain of Potassium voltage-gated channel subfamily KQT member 2 (Rattus norvegicus) (O88943 whole entry): as above
T2 sequence (Q9NR82 whole entry): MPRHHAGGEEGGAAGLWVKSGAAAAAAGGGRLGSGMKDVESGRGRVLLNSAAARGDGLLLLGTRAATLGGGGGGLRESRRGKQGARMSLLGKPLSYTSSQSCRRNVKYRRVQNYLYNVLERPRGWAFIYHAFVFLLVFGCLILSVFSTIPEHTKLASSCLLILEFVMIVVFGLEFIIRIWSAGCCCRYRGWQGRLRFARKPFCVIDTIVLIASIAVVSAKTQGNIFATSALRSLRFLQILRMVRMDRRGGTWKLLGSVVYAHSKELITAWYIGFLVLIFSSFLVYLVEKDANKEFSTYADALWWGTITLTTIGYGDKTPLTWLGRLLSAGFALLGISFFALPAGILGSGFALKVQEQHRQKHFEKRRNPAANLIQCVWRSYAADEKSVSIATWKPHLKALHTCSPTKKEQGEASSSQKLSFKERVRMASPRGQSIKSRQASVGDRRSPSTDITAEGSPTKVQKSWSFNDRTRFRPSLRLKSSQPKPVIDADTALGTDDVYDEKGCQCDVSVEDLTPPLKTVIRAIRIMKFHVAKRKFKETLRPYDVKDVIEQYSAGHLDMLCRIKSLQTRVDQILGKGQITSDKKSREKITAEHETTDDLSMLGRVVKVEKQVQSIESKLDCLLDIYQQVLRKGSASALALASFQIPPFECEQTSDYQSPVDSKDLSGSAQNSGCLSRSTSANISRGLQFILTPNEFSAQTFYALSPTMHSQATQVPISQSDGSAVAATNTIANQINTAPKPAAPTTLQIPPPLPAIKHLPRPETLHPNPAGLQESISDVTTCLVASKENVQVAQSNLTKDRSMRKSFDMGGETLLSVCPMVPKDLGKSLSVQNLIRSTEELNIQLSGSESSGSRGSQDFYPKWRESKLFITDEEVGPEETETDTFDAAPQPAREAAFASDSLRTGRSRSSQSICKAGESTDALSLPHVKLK
Chain of Voltage-gated potassium channel, KQT; KCNQ2(Kv7.2)/KCNQ3(Kv7.3) (O43526 whole entry): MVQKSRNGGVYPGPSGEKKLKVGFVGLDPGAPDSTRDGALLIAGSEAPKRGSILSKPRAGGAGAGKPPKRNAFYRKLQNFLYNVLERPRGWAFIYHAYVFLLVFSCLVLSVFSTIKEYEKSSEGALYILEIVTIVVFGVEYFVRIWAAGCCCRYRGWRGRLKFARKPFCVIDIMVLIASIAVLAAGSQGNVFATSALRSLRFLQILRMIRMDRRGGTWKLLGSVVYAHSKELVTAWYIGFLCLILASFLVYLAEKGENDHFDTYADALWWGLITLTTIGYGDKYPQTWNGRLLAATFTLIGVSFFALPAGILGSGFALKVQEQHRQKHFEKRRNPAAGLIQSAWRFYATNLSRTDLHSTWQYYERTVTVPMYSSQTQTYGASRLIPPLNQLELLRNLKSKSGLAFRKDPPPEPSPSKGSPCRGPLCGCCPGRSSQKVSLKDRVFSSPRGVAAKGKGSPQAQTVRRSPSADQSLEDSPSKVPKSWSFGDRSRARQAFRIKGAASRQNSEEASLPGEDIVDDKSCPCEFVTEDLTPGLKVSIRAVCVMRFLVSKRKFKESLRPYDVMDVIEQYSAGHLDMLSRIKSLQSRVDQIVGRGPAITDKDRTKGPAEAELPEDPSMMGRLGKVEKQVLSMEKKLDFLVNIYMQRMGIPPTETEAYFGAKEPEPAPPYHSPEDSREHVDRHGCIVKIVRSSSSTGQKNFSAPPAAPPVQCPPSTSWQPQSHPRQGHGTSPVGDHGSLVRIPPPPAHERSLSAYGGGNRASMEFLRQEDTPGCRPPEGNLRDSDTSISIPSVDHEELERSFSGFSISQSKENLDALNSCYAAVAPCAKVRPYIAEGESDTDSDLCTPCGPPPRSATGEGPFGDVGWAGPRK
Chain of Voltage-gated potassium channel, KQT; KCNQ2(Kv7.2)/KCNQ3(Kv7.3) (O43525 whole entry): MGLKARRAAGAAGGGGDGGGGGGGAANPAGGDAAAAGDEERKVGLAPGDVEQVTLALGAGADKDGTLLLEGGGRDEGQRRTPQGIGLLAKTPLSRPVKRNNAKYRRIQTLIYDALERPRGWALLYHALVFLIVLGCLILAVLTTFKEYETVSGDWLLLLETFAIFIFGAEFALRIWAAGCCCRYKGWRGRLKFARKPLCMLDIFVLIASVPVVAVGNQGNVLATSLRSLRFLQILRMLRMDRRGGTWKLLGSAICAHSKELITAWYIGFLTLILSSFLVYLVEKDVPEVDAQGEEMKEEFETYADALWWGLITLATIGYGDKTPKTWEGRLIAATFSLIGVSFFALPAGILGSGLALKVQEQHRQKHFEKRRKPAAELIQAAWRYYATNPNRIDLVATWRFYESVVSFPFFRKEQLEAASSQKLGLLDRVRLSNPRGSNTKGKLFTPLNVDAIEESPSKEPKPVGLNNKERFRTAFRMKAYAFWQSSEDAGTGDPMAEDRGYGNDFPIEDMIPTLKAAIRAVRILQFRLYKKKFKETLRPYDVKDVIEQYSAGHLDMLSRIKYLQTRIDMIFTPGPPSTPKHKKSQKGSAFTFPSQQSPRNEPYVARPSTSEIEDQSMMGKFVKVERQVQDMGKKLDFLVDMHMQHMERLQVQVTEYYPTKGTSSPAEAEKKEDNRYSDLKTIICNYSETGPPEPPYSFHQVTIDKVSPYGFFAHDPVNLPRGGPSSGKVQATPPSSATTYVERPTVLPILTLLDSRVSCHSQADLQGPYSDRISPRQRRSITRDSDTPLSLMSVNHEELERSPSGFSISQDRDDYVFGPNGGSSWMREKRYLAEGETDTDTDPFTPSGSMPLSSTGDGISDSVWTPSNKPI

SMILES | Ratio [1] | Ratio [2] | Ratio [3] | also measured
C#CCN(Cc1ccc(F)cc1)c1ccc(NC(=O)OC(C)C)c(NC(=O)OC(C)C)c1 | 1.33 | 0.35 | 3.11 | 
C#CCN(Cc1ccc(F)cc1)c1ccc(NC(=O)OCCCC)c(NC(=O)OCCCC)c1 | 2.75 | 0.77 | 4.13 | 
C#CCN(Cc1ccc(F)cc1)c1ccc(NC(=O)OCC)c(NC(=O)OC)c1 | 2.56 | 0.61 | 3.34 | 
C#CCN(Cc1ccc(F)cc1)c1ccc(NC(=O)OC)c(NC(=O)OC)c1 | 4.77 | 1.37 | 2.89 | 
CCOC(=O)Nc1ccc(N(CC2=CCCCC2)Cc2ccc(F)cc2)cc1NC(=O)OCC | 1.49 | 1.19 | 1.05 | 
C#CCN(Cc1ccc(F)cc1)c1ccc(NC(=O)OCc2ccccc2)c(NC(=O)OCc2ccccc2)c1 | 3.02 | 1.25 | 3.57 | 
C#CCN(Cc1ccc(F)cc1)c1ccc(NC(=O)OCC)c(NC(=O)OCCCC)c1 | 4.16 | 1.06 | 3.62 | 
CCOC(=O)Nc1ccc(N(CC=C(C)C)Cc2ccc(F)cc2)cc1NC(=O)OCC | 3.63 | 0.66 | 1.37 | 
C#CCN(Cc1ccc(F)cc1)c1ccc(NC(=O)OC2CCCC2)c(NC(=O)OC2CCCC2)c1 | 0.88 | 0.21 | 1.25 | 
C#CCN(Cc1ccc(F)cc1)c1ccc(NC(=O)OCC(C)C)c(NC(=O)OCC(C)C)c1 | 1.52 | 0.83 | 1.73 | 
C#CCN(Cc1ccc(F)cc1)c1ccc(NC(=O)OCC)c(NC(=O)OC(C)C)c1 | 5.01 | 0.94 | 5.71 | 
CCOC(=O)Nc1ccc(NCc2ccc(F)cc2)cc1N [EZOGABINE] |  | 1.6 |  | EC50 [4]: 2.17 µM; EC50 [5]: 3.45 µM; Activity [6]: 20 to 30 mV; EC50 [7]: 5.9 µM; Activity [8]: 20 to 30 mV
C#CCN(Cc1ccc(F)cc1)c1ccc(NC(=O)OCC)c(NC(=O)OCC=C)c1 | 3.68 | 0.96 | 4.67 | 
C#CCN(Cc1ccc(F)cc1)c1ccc(NC(=O)OC2CC2)c(NC(=O)OC2CC2)c1 | 1.51 | 0.64 | 2.55 | 
C#CCN(Cc1ccc(F)cc1)c1ccc(NC(=O)OCC)c(NC(=O)OC(C)(C)C)c1 | 6.37 | 1.16 | 4.58 | EC50 [4]: > 30 µM; EC50 [5]: 1.68 µM; fold change (FC) [9]: 1.5; Activity [10]: inactive; inhibition [11]: Active; Activity [6]: inactive; EC50 [7]: 0.78 µM; Activity [8]: inactive; fold change (FC) [12]: 1.5; Activity [13]: Not Active; Activity [14]: inactive
C/C=C(\C)CN(Cc1ccc(F)cc1)c1ccc(NC(=O)OCC)c(NC(=O)OCC)c1 | 2.36 | 0.85 | 1.28 | 
C#CCN(Cc1ccc(F)cc1)c1ccc(NC(=O)OCC)c(NC(=O)OCCC)c1 | 3.95 | 1.07 | 5.81 | 
C#CCN(Cc1ccc(F)cc1)c1ccc(NC(=O)OCC)c(NC(=O)OCc2ccccc2)c1 | 1.27 | 0.97 | 2.57 | 
CCOC(=O)Nc1ccc(N(CC#Cc2ccccc2)Cc2ccc(F)cc2)cc1NC(=O)OCC | 1.54 | 1.26 | 1.13 | 
C#CCN(Cc1ccc(F)cc1)c1ccc(NC(=O)OCC)c(NC(=O)OCC(C)C)c1 | 5.19 | 1.04 | 4.84 | 
C#CCN(Cc1ccc(F)cc1)c1ccc(NC(=O)OC(C)(C)C)c(NC(=O)OCC)c1 | 7.71 | 1.07 | 4.59 | EC50 [4]: > 30 µM; EC50 [5]: 1.37 µM; EC50 [7]: 1.42 µM
C#CCN(Cc1ccc(F)cc1)c1ccc(NC(=O)OCC=C)c(NC(=O)OCC=C)c1 | 2.21 | 0.67 | 5.26 | 
C#CCN(Cc1ccc(F)cc1)c1ccc(NC(=O)OC(C)(C)C)c(NC(=O)OC(C)(C)C)c1 | 3.05 | 1 | 5.32 | EC50 [4]: > 30 µM; EC50 [5]: 2.43 µM; EC50 [7]: 2.03 µM
C#CCN(Cc1ccc(F)cc1)c1ccc(NC(=O)OC2CCC2)c(NC(=O)OC2CCC2)c1 | 1.21 | 0.26 | 1.33 | 
C#CCN(Cc1ccc(F)cc1)c1ccc(NC(=O)OCCC)c(NC(=O)OCCC)c1 | 2.58 | 0.78 | 2.75 | 
C/C=C/CN(Cc1ccc(F)cc1)c1ccc(NC(=O)OCC)c(NC(=O)OCC)c1 | 1.85 | 0.87 | 1.36 | 
C=CCN(Cc1ccc(F)cc1)c1ccc(NC(=O)OCC)c(NC(=O)OCC)c1 |  | 0.3 | 1.49 | inhibition [15]: 70%
C#CCN(Cc1ccc(F)cc1)c1ccc(NC(=O)Oc2ccccc2)c(NC(=O)Oc2ccccc2)c1 | 1.22 | 0.91 | 1.16 | 
